Test results reported in ChEMBL document CHEMBL2069254, “Synthesis and one-electron reduction characteristics of radiation-activated prodrugs possessing two 5-fluorodeoxyuridine units” (Bioorg Med Chem, 2012).
Calls of active or inactive are those of the source. No cut-off for these calls is given here.

Columns and labels:
[1] = Radiation stability assessed as compound decomposition at 100 uM after exposing to 6.0 Gy/min X-ray irradiation aqueous solution containing 2-methyl-2-propanol under hypoxic conditions by HPLC; type: physicochemical; conditions: buffer
A549 [2] = assay: Cytotoxicity against human A549 cells incubated with 125 uM compound for 12 hrs followed by pre-irradiated 30 to 6 Gy/min X-ray irradiation measured after 72 hrs under hypoxic conditions by microplate reader method; type: functional, cell-based
Method in brief: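 A549 cells seeded at 1500 cells/well and held 6 h at 37 °C under hypoxia (<0.3% O2). Compound added, then 12 h hypoxic incubation at 37 °C. Plates kept hypoxic and X-irradiated at 6 Gy, then incubated 72 h aerobically. Viability read by WST-8 (CCK-8). Mean ± S.D., n = 9.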

[3] = Radiation stability assessed as 5-fluorodeoxyuridine formation at 100 uM after exposing to 6.0 Gy/min X-ray irradiation aqueous solution containing 2-methyl-2-propanol under hypoxic conditions by HPLC; type: physicochemical; conditions: buffer
[4] = Radiation stability assessed as compound decomposition at 100 uM after exposing to 6.0 Gy/min X-ray irradiation aqueous solution containing 2-methyl-2-propanol under aerobic conditions by HPLC; type: physicochemical; conditions: buffer
[5] = Radiation stability assessed as 5-fluorodeoxyuridine formation at 100 uM after exposing to 6.0 Gy/min X-ray irradiation aqueous solution containing 2-methyl-2-propanol under aerobic conditions by HPLC; type: physicochemical; conditions: buffer
A549 [6] = assay: Cytotoxicity against human A549 cells exposed to 1 uM compound pre-irradiated 30 to 120 Gy/min X-ray irradiation measured after 72 hrs under aerobic conditions by microplate reader method; type: functional, cell-based
Method in brief: (§1)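 Compound dissolved in DMEM and X-irradiated (6.0 Gy/min) in a sealed glass ampoule at ambient temperature, under hypoxic or aerobic conditions. A549 cells were seeded at 1500 cells/well and grown 24 h at 37 °C aerobically, then incubated with the irradiated solution aerobically for 72 h. Viability read by WST-8 (CCK-8). Mean ± S.D., n = 6.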

A549 [7] = assay: Cytotoxicity against human A549 cells after 72 hrs by microplate reader method; type: functional, cell-based; conditions: A549, 72 h
Method in brief: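 A549 cells grown in DMEM with 10% FBS and 1% streptomycin/penicillin, seeded at 1500 cells/well, cultured 24 h at 37 °C in 5% CO2/95% air. Exposed to a concentration series under aerobic conditions for 72 h. Viability read by WST-8 (CCK-8) after 30 min at 37 °C; IC50 estimated from viability curves.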

A549 [8] = assay: Cytotoxicity against human A549 cells exposed to 1 uM compound pre-irradiated 30 to 120 Gy/min X-ray irradiation measured after 72 hrs under hypoxic conditions by microplate reader method; type: functional, cell-based; method in brief: as §1

## O=C(Cn1c(=O)c(F)cn([C@H]2C[C@H](O)[C@@H](CO)O2)c1=O)Cn1c(=O)c(F)cn([C@H]2C[C@H](O)[C@@H](CO)O2)c1=O
[1]
  Drug degradation: 319.1 nmol/J
A549 [2]
  Activity: inactive
[3]
  Drug metabolism: 125.9 nmol/J
[4]
  Drug degradation: 173.6 nmol/J
[5]
  Drug metabolism: 14.5 nmol/J
A549 [6]
  Activity: inactive
A549 [7]
  IC50: 4660 nM
A549 [8]
  Activity: Active

## CC(C(=O)C(C)n1c(=O)c(F)cn([C@H]2C[C@H](O)[C@@H](CO)O2)c1=O)n1c(=O)c(F)cn([C@H]2C[C@H](O)[C@@H](CO)O2)c1=O (stereo not given in full)
[1]
  Drug degradation: 291 nmol/J
[3]
  Drug metabolism: 115.3 nmol/J
[4]
  Drug degradation: 177.2 nmol/J
[5]
  Drug metabolism: 26.2 nmol/J
A549 [7]
  IC50: 1040 nM

## O=c1[nH]c(=O)n([C@H]2C[C@H](O)[C@@H](CO)O2)cc1F [FLOXURIDINE]
A549 [7]
  IC50: 12.4 nM

## O=c1c(F)cn([C@H]2C[C@H](O)[C@@H](CO)O2)c(=O)n1CCCn1c(=O)c(F)cn([C@H]2C[C@H](O)[C@@H](CO)O2)c1=O
[1]
  Drug degradation: 148.8 nmol/J
[3]
  Drug metabolism: < 1 nmol/J
[4]
  Drug degradation: 140.3 nmol/J
[5]
  Drug metabolism: 1.4 nmol/J

## CC(=O)Cn1c(=O)c(F)cn([C@H]2C[C@H](O)[C@@H](CO)O2)c1=O
[1]
  Drug degradation: 312.5 nmol/J
[3]
  Drug metabolism: 50.9 nmol/J
